Blank lines part the entries; values can stand above or below the compound they belong to.
What was measured:
Enterococcus faecalis [1] = assay: Percent inhibition of D-Alanine-D-Alanine Ligase at 10e-3 M of the compound
How it was run: (§1)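 Enzyme was a 50% ammonium sulphate fraction from sonicated Streptococcus faecalis ATCC 8043 extract (0.38 units/mg). Inhibitor was preincubated 40 min at room temperature with enzyme, 0.008 M MgCl2, 0.01 M KCl and 0.05 M Tris-Cl pH 7.9. Then 0.005 M ATP and 0.005 M (14C-1)-D-alanine were added and the mix held 30 min at 37 °C. Radiolabelled product was resolved by silica TLC and integrated.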

Enterococcus faecalis [2] = assay: Percent inhibition of DAla-DAla Ligase at 10e -3 M of the compound; how it was run: as §1
[3] = Inhibition of D-Alanine-D-Alanine Ligase Ligase by the compound; design: species or system Enterococcus faecalis; how it was run: as §1
Enterococcus faecalis [4] = assay: Percent inhibition of DAla-DAla Ligase at 10e-3 M of the compound; how it was run: as §1
[5] = Inhibition of DAla-DAla Ligase by the compound; design: species or system Enterococcus faecalis; how it was run: as §1
[6] = Inhibition of DAla-DAla Ligase at 10e -3 M of the compound; design: species or system Enterococcus faecalis; how it was run: as §1

SMILES: NC(CCC(=O)CP(=O)(O)O)C(=O)O (centres undefined)
Ki [3]: 500 µM

SMILES: C[C@@H](N)C(=O)CP(=O)(O)O
inhibition (Enterococcus faecalis [4]): 71% | Ki [5]: 510 µM

SMILES: C[C@@H](N)P(=O)(O)O
IC50 [6]: 930 µM

SMILES: C[C@H](N)C(=O)CP(=O)(O)O
inhibition (Enterococcus faecalis [1]): 14%

SMILES: C[C@@H](N)C(=O)NP(=O)(O)O
inhibition (Enterococcus faecalis [2]): 85% | Ki [5]: 50 µM

The next lines start with the values.

inhibition (Enterococcus faecalis [1]): 18%
SMILES: CC(C(=O)[C@@H](C)N)P(=O)(O)O (some centres undefined)

inhibition (Enterococcus faecalis [2]): 24%
SMILES: C[C@@H](N)/C=C/P(=O)(O)O

inhibition (Enterococcus faecalis [1]): 32%
SMILES: C[C@@H](N)C(O)C(O)P(=O)(O)O (some centres undefined)

inhibition (Enterococcus faecalis [1]): 26%
SMILES: CC[C@@H](N)C(=O)CP(=O)(O)O

inhibition (Enterococcus faecalis [1]): 25%
SMILES: C[C@@H](N)C(O)CP(=O)(O)O (some centres undefined)

Ki [5]: 250 µM
SMILES: N[C@@H]1CONC1=O [CYCLOSERINE]

inhibition (Enterococcus faecalis [1]): 10%
SMILES: C[C@@H](N)C(=O)CCP(=O)(O)O
